# Experimental data reported in ChEMBL document CHEMBL4480366, “Rationally synthesized coumarin based pyrazolines ameliorate carrageenan induced inflammation through COX-2/pro-inflammatory cytokine inhibition” (Medchemcomm, 2019).
# Active and inactive are the calls of the source. The calls are words filed in the database; no cut-off is given here.
# What was measured:
# [1] = molecular target: T1, Prostaglandin G/H synthase 2 (Ovis aries, UniProt P79208); assay: Inhibition of ovine COX2 using arachidonic acid as substrate preincubated for 10 mins followed by substrate addition and measured after 2 mins by ELISA
# T1 sequence (P79208 whole entry): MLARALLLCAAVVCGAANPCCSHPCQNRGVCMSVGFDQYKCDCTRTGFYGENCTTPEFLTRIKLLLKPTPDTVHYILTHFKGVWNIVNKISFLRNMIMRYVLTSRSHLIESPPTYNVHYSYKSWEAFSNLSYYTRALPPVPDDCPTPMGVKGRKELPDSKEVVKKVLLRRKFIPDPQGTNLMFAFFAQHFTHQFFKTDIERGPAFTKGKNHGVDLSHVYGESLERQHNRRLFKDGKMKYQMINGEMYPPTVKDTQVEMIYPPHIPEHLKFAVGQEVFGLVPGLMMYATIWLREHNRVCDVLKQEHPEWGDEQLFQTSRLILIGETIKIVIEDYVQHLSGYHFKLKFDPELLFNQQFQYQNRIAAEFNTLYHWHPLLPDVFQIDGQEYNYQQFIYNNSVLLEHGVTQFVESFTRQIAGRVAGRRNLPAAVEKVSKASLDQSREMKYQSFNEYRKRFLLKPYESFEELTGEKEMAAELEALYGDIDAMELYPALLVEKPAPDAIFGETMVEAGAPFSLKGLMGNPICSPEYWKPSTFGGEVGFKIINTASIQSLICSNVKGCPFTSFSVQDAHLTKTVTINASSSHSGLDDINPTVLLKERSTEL
# Procedure, shortened: (§1)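 The enzyme, heme and test compound (dissolved in DMSO) were preincubated for 10 min at 37 °C in 0.1 M Tris-HCl, pH 8, with 5 mM EDTA and 2 mM phenol. Arachidonic acid was added to 100 µM final. The reaction was stopped after 2 min with 1 M HCl, then reduced with saturated SnCl2 for 5 min at RT. PGF2α was quantified by EIA (18 h RT, Ellman's reagent 60 min, 410 nm).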
# [2] = In-vitro anti-inflammatory activity assessed as inhibition of heat-induced albumin (unknown origin) denaturation
# Erythrocyte [3] = assay: Anti-inflammatory activity in human erythrocytes assessed as inhibition of heat-induced hemolysis; type: functional, cell-based
# [4] = molecular target: T2, Prostaglandin G/H synthase 1 (Ovis aries, UniProt P05979); assay: Inhibition of ovine COX1 using arachidonic acid as substrate preincubated for 10 mins followed by substrate addition and measured after 2 mins by ELISA; procedure, shortened: as §1
# T2 sequence (P05979 whole entry): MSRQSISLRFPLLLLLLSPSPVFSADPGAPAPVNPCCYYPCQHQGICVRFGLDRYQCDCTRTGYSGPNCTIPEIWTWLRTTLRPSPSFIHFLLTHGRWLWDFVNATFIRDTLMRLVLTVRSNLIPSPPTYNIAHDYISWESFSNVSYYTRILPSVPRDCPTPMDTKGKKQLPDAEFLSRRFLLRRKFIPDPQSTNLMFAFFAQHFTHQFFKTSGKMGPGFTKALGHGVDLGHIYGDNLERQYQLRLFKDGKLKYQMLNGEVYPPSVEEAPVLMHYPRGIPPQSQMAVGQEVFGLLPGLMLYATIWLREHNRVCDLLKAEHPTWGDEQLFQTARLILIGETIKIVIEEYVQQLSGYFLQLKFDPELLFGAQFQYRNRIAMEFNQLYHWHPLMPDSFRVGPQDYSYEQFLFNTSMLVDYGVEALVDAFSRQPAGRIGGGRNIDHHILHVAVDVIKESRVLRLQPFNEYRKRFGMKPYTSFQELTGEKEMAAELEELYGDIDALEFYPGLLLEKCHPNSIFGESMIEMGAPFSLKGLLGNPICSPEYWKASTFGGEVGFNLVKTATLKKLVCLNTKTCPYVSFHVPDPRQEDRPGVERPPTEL
# Erythrocyte [5] = assay: Anti-inflammatory activity in human erythrocytes assessed as inhibition of hypotonicity-induced hemolysis at 10 to 100 ug/ml relative to control; type: functional, cell-based
# Rattus norvegicus [6] = assay: Anti-inflammatory activity Wistar rat assessed as inhibition of carrageenan-induced paw edema at 25 to 50 mg/kg pretreated 30 mins prior to carrageenan-induction and measured after 24 hrs by plethysmography; type: functional
# Procedure, shortened: (§2)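 Male Wistar rats, 4–6 weeks old and weighing 150–200 g, were housed four per cage at 22–24 °C with standard food and water.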
# Rattus norvegicus [7] = assay: Anti-inflammatory activity Wistar rat assessed as reduction in IL-1beta production at 25 mg/kg, ip pretreated 30 mins prior to carrageenan-induction and measured after 24 hrs post induction by immunoassay; type: functional, organism-based; procedure, shortened: as §2
# Rattus norvegicus [8] = assay: Anti-inflammatory activity Wistar rat assessed as reduction in TNF-alpha production at 25 mg/kg, ip pretreated 30 mins prior to carrageenan-induction and measured after 24 hrs post induction by immunoassay; type: functional, organism-based; procedure, shortened: as §2
# Rattus norvegicus [9] = assay: Anti-inflammatory activity Wistar rat assessed as reduction in IL-6 production at 25 mg/kg, ip pretreated 30 mins prior to carrageenan-induction and measured after 24 hrs post induction by immunoassay; type: functional, organism-based; procedure, shortened: as §2
# Rattus norvegicus [10] = assay: Anti-inflammatory activity Wistar rat assessed as inhibition of carrageenan-induced paw edema at 25 to 50 mg/kg pretreated 30 mins prior to carrageenan-induction and measured after 0.5 to 24 hrs by plethysmography; type: functional, organism-based; settings: TDE = time-dependent effect; procedure, shortened: as §2
# Erythrocyte [11] = assay: Anti-inflammatory activity in human erythrocytes assessed as inhibition of hypotonicity-induced hemolysis at 25 ug/ml relative to control; type: functional
# Erythrocyte [12] = assay: Anti-inflammatory activity in human erythrocytes assessed as inhibition of hypotonicity-induced hemolysis at 10 ug/ml relative to control; type: functional
# Erythrocyte [13] = assay: Anti-inflammatory activity in human erythrocytes assessed as inhibition of hypotonicity-induced hemolysis at 100 ug/ml relative to control; type: functional
# Erythrocyte [14] = assay: Anti-inflammatory activity in human erythrocytes assessed as inhibition of hypotonicity-induced hemolysis at 50 ug/ml relative to control; type: functional
# Erythrocyte [15] = assay: Anti-inflammatory activity in human erythrocytes assessed as inhibition of heat-induced hemolysis at 50 ug/ml relative to control; type: functional
# Erythrocyte [16] = assay: Anti-inflammatory activity in human erythrocytes assessed as inhibition of heat-induced hemolysis at 25 ug/ml relative to control; type: functional
# Erythrocyte [17] = assay: Anti-inflammatory activity in human erythrocytes assessed as inhibition of heat-induced hemolysis at 100 ug/ml relative to control; type: functional
# Erythrocyte [18] = assay: Anti-inflammatory activity in human erythrocytes assessed as inhibition of heat-induced hemolysis at 10 ug/ml relative to control; type: functional
# Rattus norvegicus [19] = assay: Analgesic activity in Wistar rat assessed as reduction in acetic acid-induced abnormal writhing administered intraperitoneally 1 hr prior to acetic acid induction relative to control; type: functional; parameters: scale not given: the % may be the effect or the level left; procedure, shortened: as §2
# [20] = Acute toxicity in Wistar rat assessed as induction of sneezing at 300 to 2000 mg/kg, po administered as as single dose observed continuously during 1 to 4 hrs; type: organism-based; settings: in vivo
# Procedure, shortened: (§3)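 Rats of either sex were used, per OECD guidelines, housed four per cage at 22–24 °C with standard food and water. They were fasted 4 h before and 2 h after dosing. Compounds were given as a single oral dose, with an untreated control group. Animals were watched continuously for the first 4 h, then periodically to 24 h, then once or twice daily for 14 days.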
# [21] = Renal toxicity in Wistar rat assessed as effect on kidney at 2000 mg/kg, po administered as as single dose observed continuously during first 4 hrs followed by periodic monitoring for 24 hrs and subsequent observations at once or twice daily for 14 days by hematoxylin and eosin staining-based assay; type: organism-based; settings: in vivo
# [22] = Acute toxicity in Wistar rat assessed as induction of irritation at 300 to 2000 mg/kg, po administered as as single dose observed continuously during 1 to 4 hrs; type: organism-based; settings: in vivo; procedure, shortened: as §3
# [23] = Acute toxicity in Wistar rat assessed as induction of behavioural changes at 50 mg/kg, po administered as as single dose observed continuously during first 4 hrs followed by periodic monitoring for 24 hrs and subsequent observations at once or twice daily for 14 days; type: organism-based; settings: in vivo; procedure, shortened: as §3
# [24] = (§4) Hepatotoxicity in Wistar rat assessed as effect on liver at 2000 mg/kg, po administered as as single dose observed continuously during first 4 hrs followed by periodic monitoring for 24 hrs and subsequent observations at once or twice daily for 14 days by hematoxylin and eosin staining-based assay; type: toxicity, organism-based; settings: in vivo
# [25] = Acute toxicity in Wistar rat assessed as induction of behavioural changes at 50 to 2000 mg/kg, po administered as as single dose observed continuously during first 4 hrs followed by periodic monitoring for 24 hrs and subsequent observations at once or twice daily for 14 days; settings: in vivo
# [26] = Inhibition of soyabean 5-LOX after 5 mins by spectrophotometric analysis; parameters: species or system Glycine max
# [27] = In-vitro anti-inflammatory activity assessed as inhibition of heat-induced albumin (unknown origin) denaturation at 100 ug/ml
# Rattus norvegicus [28] = assay: Analgesic activity in Wistar rat assessed as reduction in acetic acid-induced abnormal writhing administered intraperitoneally 30 mins after substance P injection followed by acetic acid induction after 30 mins; type: functional, organism-based; procedure, shortened: as §2
# [29] = Acute toxicity in Wistar rat assessed as induction of itching at 300 to 2000 mg/kg, po administered as as single dose observed continuously during 1 to 4 hrs; type: organism-based; settings: in vivo; procedure, shortened: as §3
# [30] = as §4, with “Cardiotoxicity” for “Hepatotoxicity”, “myocardium” for “liver”; type: toxicity, organism-based; settings: in vivo
Compound,IC50 [1],IC50 [4],inhibition [2],Activity (Erythrocyte [3]),Activity (Erythrocyte [5]),inhibition (INH) (Rattus norvegicus [6]),Activity (Rattus norvegicus [7]),Activity (Rattus norvegicus [8]),Activity (Rattus norvegicus [9]),inhibition (Rattus norvegicus [10]),other results
COc1ccccc1C1CC(c2cc3ccccc3oc2=O)=NN1C(C)=O (stereo not drawn),4.37 µM,> 30 µM,Dose-dependent effect,Dose-dependent effect,Active,–,–,–,–,–,–
CC(=O)N1N=C(c2cc3ccccc3oc2=O)CC1c1ccc(O)cc1 (stereo not drawn),2.39 µM,20 µM,Dose-dependent effect,Dose-dependent effect,Active,55.43%,Active,Active,Active,Tde,–
CC(=O)N1N=C(c2cc3ccccc3oc2=O)CC1c1ccccc1 (stereo not drawn),–,–,Dose-dependent effect,Dose-dependent effect,Active,–,–,–,–,–,–
CC(=O)N1N=C(c2cc3ccccc3oc2=O)CC1c1ccc(Cl)cc1 (stereo not drawn),–,–,Dose-dependent effect,Dose-dependent effect,Active,–,–,–,–,–,–
COc1ccc(C2CC(c3cc4ccccc4oc3=O)=NN2C(C)=O)cc1 (stereo not drawn),0.41 µM,22.4 µM,Dose-dependent effect,Dose-dependent effect,Active,67.39%,Active,Active,Active,Tde,Activity [20]: Toxic; inhibition at 25 µg/mL (Erythrocyte [11]): 63%; Activity [21]: Non-Toxic; Activity [22]: Toxic; Activity [23]: Non-Toxic; Activity [24]: Non-Toxic; inhibition at 10 µg/mL (Erythrocyte [12]): 62%; inhibition at 100 µg/mL (Erythrocyte [13]): 68%; inhibition at 50 µg/mL (Erythrocyte [14]): 67%; inhibition at 50 µg/mL (Erythrocyte [15]): 67%; inhibition at 25 µg/mL (Erythrocyte [16]): 63%; Activity [25]: Non-Toxic; inhibition at 100 µg/mL (Erythrocyte [17]): 69%; inhibition at 10 µg/mL (Erythrocyte [18]): 60%; IC50 [26]: 12 µM; Activity (Rattus norvegicus [19]): 70.5%; inhibition [27]: 70%; Activity (Rattus norvegicus [28]): inactive; Activity [29]: Toxic; Activity [30]: Non-Toxic

# Continued, in another order:
IC50 [1],IC50 [4],Compound,inhibition [2],Activity (Erythrocyte [3]),Activity (Erythrocyte [5]),inhibition (INH) (Rattus norvegicus [6]),Activity (Rattus norvegicus [7]),Activity (Rattus norvegicus [8]),Activity (Rattus norvegicus [9]),inhibition (Rattus norvegicus [10]),other results
4.35 µM,> 30 µM,COc1cc(C2CC(c3cc4ccccc4oc3=O)=NN2C(C)=O)cc(OC)c1OC (stereo not drawn),Dose-dependent effect,Dose-dependent effect,Active,–,–,–,–,–,–
1.79 µM,16.2 µM,CC(=O)N1N=C(c2cc3ccccc3oc2=O)CC1c1ccc([N+](=O)[O-])cc1 (stereo not drawn),Dose-dependent effect,Dose-dependent effect,Active,52.17%,Active,Active,Active,Tde,–
0.23 µM,> 30 µM,Cc1ccc(-c2ncc(Cl)cc2-c2ccc(S(C)(=O)=O)cc2)cn1 [ETORICOXIB],–,–,–,–,–,–,–,–,inhibition at 25 µg/mL (Erythrocyte [11]): 62%; inhibition (Rattus norvegicus [6]): Active; inhibition at 10 µg/mL (Erythrocyte [12]): 52%; inhibition at 100 µg/mL (Erythrocyte [13]): 69%; inhibition at 50 µg/mL (Erythrocyte [14]): 66%; inhibition at 50 µg/mL (Erythrocyte [15]): 78%; inhibition at 25 µg/mL (Erythrocyte [16]): 73%; inhibition at 100 µg/mL (Erythrocyte [17]): 76%; inhibition at 10 µg/mL (Erythrocyte [18]): 65%; Activity (Rattus norvegicus [19]): 57.6%
